# In PubChem BioAssay AID504383 (The Scripps Research Institute Molecular Screening Center, 2011):
# Out of some 2,500 compounds screened, about 1,200 (48%) were called active. The set was probably picked from earlier hits. The list shows a part of the results. A number with no mark means an inactive call.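 The calls were made as follows: active = mean activation above the low control average plus 3 SD, as set in the primary screen (cut at about 12% in these data); inactive = the rest.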
# Biological target: Troponin I, cardiac muscle (Homo sapiens) + Troponin T, cardiac muscle (Homo sapiens) + Troponin C, slow skeletal and cardiac muscles (Homo sapiens) (UniProt P19429+P45379+P63316)
# Experiment: calcium sensitizers of cardiac thin filaments – biochemical, IANBD-TnC fluorescence, triplicate, confirmation (AID 504383);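 also: 0% = DMSO at 0.472 mM calcium and 100% = DMSO at 2.9 mM calcium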
# Conditions: IANBD-labeled cardiac RTF, Ca2+ sensitivity fluorescence; at 7.2 µM; active compounds read high; scaled from EC20 to saturating calcium; tested at EC20 calcium, 0.472 mM
# Outline: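 Assay system: labelled regulated thin filament protein complex; schedule: 15 min compound incubation with filaments at 25 °C; benchmarks: low control EC20 calcium, high control EC100 calcium; reagent: Ca2+ 0.472 mM, EC20 level; doses: one dose, 7.2 µM nominal; evaluation: fluorescence gain scaled between EC20 and EC100 calcium controls; signal: filament fluorescence intensity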
row,Structure (SMILES),activation
1,CCC12OC(=N)C(C#N)(C1C)C(C#N)(C#N)C(c1ccccc1)O2 (configuration not stated),2.9%
2,CSCC(O)Cn1ncc2ccccc2c1=O (configuration not stated),5.97%
3,O=C(NCCN1CCOCC1)c1ccc(CS(=O)(=O)c2c(Cl)cccc2Cl)o1,7.99%
4,Cc1cc(C)n(CC(O)COc2ccccc2)n1 (configuration not stated),6.17%
5,CSC(=NCc1ccco1)NC#N,5.56%
6,CC1=NN(c2ccc(Br)cc2)C(=O)/C1=C/c1ccc(-c2ccccc2C(=O)O)o1,10.1%
7,CCOC(=O)C1=C(COC(=O)c2ccc3ccccc3c2O)NC(=O)NC1C (configuration not stated),6.83%
8,COC1=C/C(=C/c2c(N)n3cc(C)sc3nc2=O)C=CC1=O,4.28%
9,Cn1c(=O)cc(N)n(Cc2ccccc2)c1=O,42.5% (active)
10,CCOC(=O)C1=C(C)NC(=O)/C1=C\N(C)C,3.21%
11,CCCCn1c(=O)[nH]c2nc3cc(N)ccc3nc2c1=O,0.26%
12,CCCNC(=O)c1ccc(N2CCC3(CC2)CC(c2cccc(Br)c2)=NO3)c(NC(=O)c2cccc(C)c2)c1,9.93%
13,CC(Oc1ccc(F)cc1)C(=O)Nc1sc2c(c1C(=O)NCc1cccnc1)CCCC2 (configuration not stated),83.6% (active)
14,CCCCN=C1N/C(=C\c2ccco2)C(=O)N1c1ccccc1,370% (active)
15,NC(N)=NCc1cccc(I)c1,7.58%
16,CCC(=O)Nc1ccc2oc(-c3cccnc3)nc2c1,210% (active)
17,c1ccc(Nc2nc3ccccc3n3cnnc23)cc1,10.4%
18,CCOC(=O)C1C(=O)NC(SCC(N)=O)=C(C#N)C1c1ccccc1OCC (configuration not stated),2.57%
19,Cc1cc2nc3c(=O)[nH]c(=O)[nH]c3nc2c([N+](=O)[O-])c1N,2.96%
20,O=C(CO/N=C/c1ccccc1OC(F)F)NCc1cccs1,70.3% (active)
21,Cc1ncc(CO)c2cc(-c3nnc(Nc4ccc5c(c4)OCO5)s3)c(=O)oc12,70% (active)
22,COC(=O)c1sc(N2C(=O)C(O)=C(C(=O)c3ccc(C)o3)C2c2ccc(F)cc2)nc1C (configuration not stated),35% (active)
23,Cc1ccc(N=Nc2c(O)[nH]c3ccc(F)cc23)cc1,20.6% (active)
24,O=C(NC1CCCCC1)c1cc2nc3c(c(C(F)(F)F)n2n1)CCCC3,29.3% (active)
25,CCOC(=O)/C(=C/C=C1\Sc2cc(OCC)c(OCC)cc2N1CC)C(C)=O,40% (active)

row,Structure (SMILES),activation
1,Cc1ccc(S(=O)(=O)N2CC(C(=O)O)=CC[C@H]2c2ccc(Cl)cc2)cc1,4.74%
2,COCCn1c(SCC#N)nnc1-c1ccc([N+](=O)[O-])cc1,4.93%
3,CCN(CC)c1ccc(/C=C2\C(=O)c3ccc(C(=O)O)cc3C2=O)cc1,28.1% (active)
4,COc1ccc(/C=C2\Oc3cc(OCC(=O)N4CCC[C@H]4C(=O)O)ccc3C2=O)c(OC)c1,17.4% (active)
5,O=C(CSc1nnc(COc2ccccc2)o1)N1CCN(c2ccccc2)CC1,55.2% (active)
6,CCN(CC)c1ccc(/C=C(\C#N)C(=O)NCc2ccccc2)cc1,60.6% (active)
7,CCn1cc(C(=O)NCCC(=O)NCCO)c(=O)c2cc3c(cc21)OCO3,57.2% (active)
8,O=C(N/N=C/c1ccc([N+](=O)[O-])cc1)c1cc(-c2ccc3c(c2)OCO3)n[nH]1,0.5%
9,O/C(=C\c1nc2ccccc2[nH]1)c1cccs1,2.34%
10,Cc1ccc(C(=O)NCC(=O)OCC(=O)c2ccc(Cl)s2)cc1,232% (active)
11,O=C(Cc1nc2ccccc2[nH]c1=O)c1ccccc1,8.29%
12,CCCCN1C(=O)/C(=C/C=C2\Oc3ccccc3N2CC)SC1=S,53.5% (active)
13,COCCNC(=O)/C(C#N)=C/c1ccc(N2CCOCC2)o1,9.29%
14,C=CCN1C=CC(=C/C=C(/C#N)C(=O)OCC)C=C1,4.84%
15,CCOC(=O)N1CCC(Nc2cccc(SC)c2)CC1,246% (active)
16,COc1ccc(CN(Cc2cccn2C)S(=O)(=O)c2ccccc2)cc1,9.11%
17,Cc1c(O)c(=O)c2ccccc2n1C,16.4% (active)
18,COc1cccc2c1C(=O)c1c(O)c3c(c(O)c1C2=O)C[C@](O)(C(C)=O)C[C@H]3O[C@@H]1C[C@@H](N)[C@@H](O)[C@@H](C)O1,4.79%
19,CCOC(=O)N1CCC(NC(=O)c2cccs2)CC1,6.98%
20,CCN1/C(=C2\SC(=S)N(Cc3ccccc3)C2=O)Sc2ccccc21,-1.47%
21,COc1cccc2c1C(=O)c1c(O)c3c(c(O)c1C2=O)C[C@@](O)(C(=O)CO)C[C@@H]3O[C@H]1C[C@H](N)[C@H](O)[C@H](C)O1,3.66%
22,CC(NC(=O)CN1CCC(C(N)=O)CC1)c1ccccc1 (configuration not stated),5.31%
23,Oc1cccc(Nc2nc(O)c(/C=C3\C=Nc4ccccc43)s2)c1,127% (active)
24,O=C(c1ccc2c(=O)n3c(nc2c1)CCCCC3)N1CCN(c2cccc(Cl)c2)CC1,0.38%
25,COC(=O)C(C)n1cnc2c(nnn2Cc2ccc(Cl)cc2)c1=O (configuration not stated),12.4% (active)

row,Structure (SMILES),activation
1,Cc1cccc(N2C(=O)c3cccc4c(N)ccc(c34)C2=O)c1,0.54%
2,O=C1NC(c2cccc([N+](=O)[O-])c2)Oc2ccccc21 (configuration not stated),10.3%
3,COc1ccc(CNC(=O)c2sc(=S)n(-c3ccccc3)c2N)cc1,64.8% (active)
4,Cc1cc(N/C=C\c2nnnn2-c2ccc(F)cc2)no1,979% (active)
5,O=c1c(/C=N/Nc2ccccc2)c(Sc2nnnn2-c2ccccc2)nc2ccccn12,2.36%
6,CCOc1ccccc1N(CC(=O)Nc1ccc(OC)c(OC)c1)S(=O)(=O)c1ccccc1,5.99%
7,N#C/C(=C\c1ccccn1)c1nc2ccccc2s1,14.5% (active)
8,CC(C)CCNC(=O)c1ccc2c(SCC(=O)O)c3c(nc2c1)CCC3,35.4% (active)
9,N#C/C(=C\c1ccc(N2CCOCC2)o1)C(=O)NCCc1ccccc1,43.7% (active)
10,CC(CCc1ccc(O)cc1)NCCC(c1ccccc1)c1ccccc1 (configuration not stated),48.6% (active)
11,CCC(C)[C@H](NC(=O)N1CCC(C)CC1)C(=O)OC (some centres not stated),11.1%
12,COC(=O)c1cnn2c(C(F)(F)F)cc(-c3ccco3)nc12,4.76%
13,CN1/C(=C\C=C(/C#N)C(=O)Nc2ccccc2F)C(C)(C)c2ccccc21,5.14%
14,COc1cc(/C=C(\C#N)c2nc3ccccc3s2)ccc1OCC(=O)Nc1ccccc1,92.9% (active)
15,COc1ccc(-n2nc3c(N4CCC(C(=O)N5CCC(C)CC5)CC4)nnc(C)c3c2C)cc1,2.83%
16,Cc1cc[n+](-c2[nH]c(=O)sc2/C=N/NC([S-])=Nc2ccccc2)cc1C,6.12%
17,CCCCCCc1cc2cc(-c3nnc(-c4ccccc4O)o3)c(=O)oc2cc1O,14.4% (active)
18,O=C1C2C3C=CC(C4CC34)C2C(=O)N1/N=C/c1ccc(-c2ccc(F)cc2[N+](=O)[O-])o1 (configuration not stated),23.2% (active)
19,O=S(=O)(c1ccc(NC(=S)Nc2ccccc2)cc1)N1CCOCC1,24.5% (active)
20,CC1C2(C)OC(=N)C(C#N)(C(C)O2)C1(C#N)C#N (configuration not stated),13.7% (active)
21,CCCN1CCc2c(sc(NC(=S)NC(=O)c3ccccc3)c2C#N)C1,270% (active)
22,Cc1cc(Br)ccc1SCC(=O)OCC(=O)Nc1ccccc1C#N,9.13%
23,Cn1cc(/C=C2\SC(=S)N(NC(=O)c3cccc(Cl)c3)C2=O)c2ccccc21,52.1% (active)
24,CCOc1ccc(CN2CCN(C/C=C/c3ccc(OC)cc3)CC2CCO)cc1 (configuration not stated),7.69%
25,O=c1c(O)c(-c2cccs2)oc2ccc(Cl)cc12,4.87%

row,Structure (SMILES),activation
1,O=C(COc1ccc(Cl)cc1)NCc1ccccc1,10.9%
2,CC(C)OC(=O)CC(=O)CSc1nc(-c2ccc(F)cc2)cc(-c2ccccc2)c1C#N,38.9% (active)
3,O=C1S/C(=C\c2ccc(N3CCOCC3)o2)C(=O)N1c1ccccc1,62.9% (active)
4,O=C(O)C(c1ccccc1)N1C(=O)/C(=C\c2ccc(-c3ccc(Br)cc3)o2)SC1=S (configuration not stated),186% (active)
5,CCN1C(=O)/C(=C/C=C2/SCCN2C)SC1=S,42.9% (active)
6,COC(=O)c1cc2c(=O)c3ccccc3oc2nc1/C=C/N(C)C,5.31%
7,Cc1cc2nc(C3CCCN(C(=O)NCc4ccccc4)C3)[nH]c2cc1C (configuration not stated),35.4% (active)
8,O=C(c1c[nH]c(C(=O)C(Cl)(Cl)Cl)c1)c1c(F)cccc1F,3920% (active)
9,COc1[nH]c(/N=C/c2ccccc2)c(C#N)c1C#N,7.9%
10,O=C(/C=C/c1cn(CC(O)CN2CCCCCC2)c2ccccc12)c1cccs1 (configuration not stated),13.4% (active)
11,O=C1N/C(=C\c2ccc(N3CCOCC3)c(F)c2)C(=O)N1Cc1ccccc1,5.84%
12,O=C1/C(=C/c2cccs2)N=C(c2cccs2)N1Nc1ccccc1,18.7% (active)
13,CCCC(NC(=O)CCc1c(C)c2cc3c(-c4ccccc4)coc3cc2oc1=O)C(=O)O (configuration not stated),181% (active)
14,O=C(c1ccccc1)c1ccncc1,5.78%
15,O=[N+]([O-])c1ccc(NN=Cc2cccc3ccccc23)nc1,31.4% (active)
16,CC(=O)N1CCCc2cc(S(=O)(=O)N3CCCC(C(=O)Nc4cccc(C)c4)C3)ccc21 (configuration not stated),8.68%
17,CC(=O)c1cc(NC(=O)c2ccc(C)cc2)c(=O)oc1/C=C/N(C)C,54.1% (active)
18,COc1cc(OC)c(NC(=O)c2cc3ccccc3cc2O)cc1Cl,12.7% (active)
19,Cn1cccc1/C=C1\SC(=S)N(NC(=O)c2ccccc2)C1=O,54.2% (active)
20,CCCOc1ccc(C2C(C(=O)c3ccc(C)o3)=C(O)C(=O)N2CCCn2ccnc2)cc1 (configuration not stated),64.1% (active)
21,COc1ccc(-c2nn(-c3ccccc3)cc2/C=N/NC(N)=S)cc1OC,29% (active)
22,CCOC(=O)c1ccc(NC(=O)c2cc3c(C)nn(-c4ccccc4Cl)c3s2)s1,16.9% (active)
